Laboratory results taken from ChEMBL document CHEMBL1914423, “New imidazo[2,1-b]thiazole derivatives: synthesis, in vitro anticancer evaluation, and in silico studies” (Eur J Med Chem, 2011).

Key:
Format in all cases: functional
SNB-19 = assay: Anticancer activity against human SNB19 cells assessed as cell growth at 10^-5 M after 48 hrs by SRB assay; settings: SNB-19, 48 h, read-out: Activity
EKVX = assay: Anticancer activity against human EKVX cells assessed as cell growth at 10^-5 M after 48 hrs by SRB assay; settings: read-out: Activity
Method in brief: (§1)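 NCI-60 single-dose screen at one concentration. Cells grown in RPMI 1640 with 5% FBS and 2 mM L-glutamine, plated at 5000–40,000 cells/well, and pre-incubated 24 h at 37 °C in 5% CO2 before DMSO-dissolved drug was added. Cells fixed with TCA, SRB-stained, absorbance read at 515 nm. Percent growth calculated against time-zero and untreated control plates.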

MDA-MB-231 = assay: Anticancer activity against human MDA-MB-231 cells assessed as cell growth at 10^-5 M after 48 hrs by SRB assay; settings: MDA-MB-231, 48 h, read-out: Activity; method in brief: as §1
SK-MEL-2 = assay: Anticancer activity against human SK-MEL-2 cells assessed as cell growth at 10^-5 M after 48 hrs by SRB assay; settings: SK-MEL-2, 48 h, read-out: Activity
SR = assay: Anticancer activity against human SR cells assessed as cell growth at 10^-5 M after 48 hrs by SRB assay; settings: read-out: Activity
Method in brief: (§2)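 NCI-60 single-dose screen: cells in RPMI 1640 with 5% FBS and 2 mM L-glutamine, plated at 5000–40,000 cells/well by doubling time, and preincubated 24 h at 37 °C. Compound given at one concentration from DMSO stock. Cells TCA-fixed and SRB-stained, absorbance at 515 nm. Percent growth relative to time-zero and untreated controls; inhibition % = 100 − growth %.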

HCT-116 = assay: Anticancer activity against human HCT116 cells assessed as cell growth at 10^-5 M after 48 hrs by SRB assay; settings: HCT-116, 48 h, read-out: Activity; method in brief: as §1
HOP-92 = assay: Anticancer activity against human HOP92 cells assessed as cell growth at 10^-5 M after 48 hrs by SRB assay; settings: HOP-92, 48 h, read-out: Activity; method in brief: as §1
NCI-H322M = assay: Anticancer activity against human NCI-H322M cells assessed as cell growth at 10^-5 M after 48 hrs by SRB assay; settings: read-out: Activity
IGROV-1 = assay: Anticancer activity against human IGROV1 cells assessed as cell growth at 10^-5 M after 48 hrs by SRB assay; settings: IGROV-1, 48 h, read-out: Activity; method in brief: as §1
UACC-257 = assay: Anticancer activity against human UACC257 cells assessed as cell growth at 10^-5 M after 48 hrs by SRB assay; settings: UACC-257, 48 h, read-out: Activity; method in brief: as §2
UO-31 = assay: Anticancer activity against human UO31 cells assessed as cell growth at 10^-5 M after 48 hrs by SRB assay; settings: UO-31, 48 h, read-out: Activity; method in brief: as §2
NCI-H460 = assay: Anticancer activity against human NCI-H460 cells assessed as cell growth at 10^-5 M after 48 hrs by SRB assay; settings: NCI-H460, 48 h, read-out: Activity
BT-549 = assay: Anticancer activity against human BT549 cells assessed as cell growth at 10^-5 M after 48 hrs by SRB assay; settings: BT-549, 48 h, read-out: Activity; method in brief: as §1
HT-29 = assay: Anticancer activity against human HT-29 cells assessed as cell growth at 10^-5 M after 48 hrs by SRB assay; settings: HT-29, 48 h, read-out: Activity; method in brief: as §1
MOLT-4 = assay: Anticancer activity against human MOLT4 cells assessed as cell growth at 10^-5 M after 48 hrs by SRB assay; settings: MOLT-4, 48 h, read-out: Activity
HOP-62 = assay: Anticancer activity against human HOP62 cells assessed as cell growth at 10^-5 M after 48 hrs by SRB assay; settings: HOP-62, 48 h, read-out: Activity; method in brief: as §1
CCRF-CEM = assay: Anticancer activity against human CCRF-CEM cells assessed as cell growth at 10^-5 M after 48 hrs by SRB assay; settings: read-out: Activity; method in brief: as §1
SK-MEL-5 = assay: Anticancer activity against human SK-MEL-5 cells assessed as cell growth at 10^-5 M after 48 hrs by SRB assay; settings: SK-MEL-5, 48 h, read-out: Activity
A549 = assay: Anticancer activity against human A549 cells assessed as cell growth at 10^-5 M after 48 hrs by SRB assay; settings: A549, 48 h, read-out: Activity; method in brief: as §1
OVCAR-4 = assay: Anticancer activity against human OVCAR4 cells assessed as cell growth at 10^-5 M after 48 hrs by SRB assay; settings: OVCAR-4, 48 h, read-out: Activity
UACC-62 = assay: Anticancer activity against human UACC62 cells assessed as cell growth at 10^-5 M after 48 hrs by SRB assay; settings: UACC-62, 48 h, read-out: Activity; method in brief: as §2
NCI-H522 = assay: Anticancer activity against human NCI-H522 cells assessed as cell growth at 10^-5 M after 48 hrs by SRB assay; settings: NCI-H522, 48 h, read-out: Activity
T47D = assay: Anticancer activity against human T47D cells assessed as cell growth at 10^-5 M after 48 hrs by SRB assay; settings: read-out: Activity; method in brief: as §2
NCI-H23 = assay: Anticancer activity against human NCI-H23 cells assessed as cell growth at 10^-5 M after 48 hrs by SRB assay; settings: NCI-H23, 48 h, read-out: Activity
NCI/ADR-RES = assay: Anticancer activity against human NCI/ADR-RES cells assessed as cell growth at 10^-5 M after 48 hrs by SRB assay; settings: read-out: Activity
RXF 393 = assay: Anticancer activity against human RXF393 cells assessed as cell growth at 10^-5 M after 48 hrs by SRB assay; settings: RXF 393, 48 h, read-out: Activity
SF-539 = assay: Anticancer activity against human SF539 cells assessed as cell growth at 10^-5 M after 48 hrs by SRB assay; settings: SF-539, 48 h, read-out: Activity
COLO 205 = assay: Anticancer activity against human COLO205 cells assessed as cell growth at 10^-5 M after 48 hrs by SRB assay; settings: COLO 205, 48 h, read-out: Activity; method in brief: as §1
SW-620 = assay: Anticancer activity against human SW620 cells assessed as cell growth at 10^-5 M after 48 hrs by SRB assay; settings: SW-620, 48 h, read-out: Activity; method in brief: as §2
MDA-MB-468 = assay: Anticancer activity against human MDA-MB-468 cells assessed as cell growth at 10^-5 M after 48 hrs by SRB assay; settings: MDA-MB-468, 48 h, read-out: Activity
MCF7 = assay: Anticancer activity against human MCF7 cells assessed as cell growth at 10^-5 M after 48 hrs by SRB assay; settings: MCF7, 48 h, read-out: Activity; method in brief: as §1
M14 = assay: Anticancer activity against human M14 cells assessed as cell growth at 10^-5 M after 48 hrs by SRB assay; settings: M14, 48 h, read-out: Activity; method in brief: as §1

Compound	growth at 10 µM (SNB-19) [%]	growth at 10 µM (EKVX) [%]	growth at 10 µM (MDA-MB-231) [%]	growth at 10 µM (SK-MEL-2) [%]	growth at 10 µM (SR) [%]	growth at 10 µM (HCT-116) [%]	growth at 10 µM (HOP-92) [%]	growth at 10 µM (NCI-H322M) [%]	growth at 10 µM (IGROV-1) [%]	growth at 10 µM (UACC-257) [%]	growth at 10 µM (UO-31) [%]	growth at 10 µM (NCI-H460) [%]	growth at 10 µM (BT-549) [%]	growth at 10 µM (HT-29) [%]	growth at 10 µM (MOLT-4) [%]	growth at 10 µM (HOP-62) [%]	growth at 10 µM (CCRF-CEM) [%]	growth at 10 µM (SK-MEL-5) [%]	growth at 10 µM (A549) [%]	growth at 10 µM (OVCAR-4) [%]	further results
COc1cccc(-c2nc3sccn3c2-c2ccnc(NCCNC(=O)Nc3ccccc3)n2)c1	103	113	103	99.9	93.1	52.9	70.9	108	97.9	119	76.1	115	96	87.5	74.9	129	44.4	81.9	101	106	growth at 10 µM (UACC-62): 86%; growth at 10 µM (NCI-H522): 82.7%; growth at 10 µM (T47D): 82.5%; growth at 10 µM (NCI-H23): 111%; growth at 10 µM (NCI/ADR-RES): 96.1%; growth at 10 µM (RXF 393): 107%; growth at 10 µM (SF-539): 43.8%; growth at 10 µM (COLO 205): 100%; growth at 10 µM (SW-620): 77.3%; growth at 10 µM (MDA-MB-468): 101%; growth at 10 µM (MCF7): 96.2%; growth at 10 µM (M14): 99.1%
COc1cccc(-c2nc3sccn3c2-c2ccnc(NCCNC(=O)Nc3cccc(C(F)(F)F)c3)n2)c1	74.8	61.5	43.6	61.9	38.5	44.6	92.4	81.3	50.9	69.5	39.7	45.1	71.9	44.1	36.7	98.9	27	51.5	44.4	91.1	growth at 10 µM (UACC-62): 50.5%; growth at 10 µM (NCI-H522): 47.7%; growth at 10 µM (T47D): 42.9%; growth at 10 µM (NCI-H23): 83.8%; growth at 10 µM (NCI/ADR-RES): 27.2%; growth at 10 µM (RXF 393): 6.3%; growth at 10 µM (SF-539): 77.9%; growth at 10 µM (COLO 205): 57.6%; growth at 10 µM (SW-620): 88.9%; growth at 10 µM (MDA-MB-468): 39.6%; growth at 10 µM (MCF7): 54.8%; growth at 10 µM (M14): 39.2%
O=C(NCCNc1nccc(-c2c(-c3cccc(O)c3)nc3sccn23)n1)Nc1ccccc1	108	118	85.9	97.5	90.1	67.5	90.2	113	99.9	46.2	86.6	102	96.2	61.9	65.5	150	46	69.3	90.7	123	growth at 10 µM (UACC-62): 24.6%; growth at 10 µM (NCI-H522): 57%; growth at 10 µM (T47D): 74.1%; growth at 10 µM (NCI-H23): 114%; growth at 10 µM (NCI/ADR-RES): 101%; growth at 10 µM (RXF 393): 86.3%; growth at 10 µM (SF-539): 62.4%; growth at 10 µM (COLO 205): 69.3%; growth at 10 µM (SW-620): 63.3%; growth at 10 µM (MDA-MB-468): 51.1%; growth at 10 µM (MCF7): 93.8%; growth at 10 µM (M14): 24%
